Legend:
[1] = system: Plasmodium falciparum; test: Antiplasmodial activity against chloroquine-sensitive ring stage Plasmodium falciparum 3D7 infected in human red blood cells after 48 hrs; format: functional, organism-based; settings: 3D7, 48 h
[2] = system: Plasmodium falciparum; test: Antiplasmodial activity against chloroquine and pyrimethamine-resistant ring stage Plasmodium falciparum V1/S infected in human red blood cells after 48 hrs; format: functional, organism-based
[3] = system: Plasmodium falciparum; test: Antiplasmodial activity against chloroquine-sensitive, mefloquine-resistant ring stage Plasmodium falciparum D6 infected in human red blood cells after 48 hrs; format: functional, organism-based; settings: D6, 48 h
[4] = Selectivity index, ratio of IC50 for african green monkey Vero cells to IC50 for chloroquine-resistant ring stage Plasmodium falciparum W2; format: toxicity, cell-based; settings: read-out: Ratio IC50
How it was run: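 Vero IC50 divided by W2 IC50. Vero: 15000 cells/well adhered overnight, then log dilutions from 30 mg/mL DMSO stock for 48 h. MTT 0.5 mg/mL final for 2 h at 37 C, formazan dissolved in 95% ethanol, A570 read against DMSO vehicle as 100% viability. W2: 48 h YOYO-1 flow-cytometric growth assay in human erythrocytes.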

[5] = system: Plasmodium falciparum; test: Resistance index, ratio of IC50 for chloroquine-resistant ring stage Plasmodium falciparum W2 to IC50 for chloroquine-sensitive ring stage Plasmodium falciparum 3D7; format: functional
How it was run: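 W2 IC50 divided by 3D7 IC50. Both were measured by 48 h YOYO-1 flow-cytometric growth assay on sorbitol-synchronised 1% ring-stage cultures in human erythrocytes at 37 C under 3% O2.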

[6] = system: Heme; test: Binding affinity to heme by UV-visible titration
How it was run: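 Hematin monomer (FPIX-OH, 10 μM) in pH 5.5 HEPES-buffered 40% DMSO v/v at 25 C, titrated with ligand from 100 μM solution until above hematin concentration. Stirred 1 min per addition; spectra 230–500 nm, Soret change at 402 nm. Absorbance dilution-corrected, nonlinear fit for Kd; Kass calculated from Kd.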

[7] = system: Nucleic Acid; test: Binding affinity to s(GATCCTAGGATC)2-DNA by fluorescence spectroscopy; format: nucleic-acid assay
How it was run: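 Buffer 0.01 M phosphate pH 7.4, 0.1 M NaCl, 25.0 C, 1 cm quartz cuvettes. Fluorescence: excitation 339 nm, emission 450–500 nm. Dilution-corrected intensity change fitted to single-site binding for Kd; Kass taken as 1/Kd.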

[8] = Inhibition of Plasmodium falciparum falcipain 2
[9] = Inhibition of Plasmodium falciparum falcipain 3
[10] = system: Plasmodium falciparum; test: Antiplasmodial activity against chloroquine-resistant ring stage Plasmodium falciparum W2 infected in human red blood cells after 48 hrs; format: functional, organism-based; settings: W2, 48 h
[11] = system: Vero; test: Cytotoxicity against african green monkey Vero cells after 48 hrs by MTT assay; format: cell-based; settings: Chlorocebus sabaeus
How it was run: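 Vero monkey kidney cells in DMEM with 10% FBS at 37 C, 7% CO2; seeded 15000 cells/well and adhered overnight. Log dilutions from 30 mg/mL DMSO stock, 48 h exposure. MTT at 0.5 mg/mL final for 2 h; formazan dissolved in 95% ethanol, read at 570 nm. Viability relative to DMSO-medium wells; IC50 from concentration–viability curve; doxorubicin as standard.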

## CN(C)CC(C)(C)CNc1c2ccccc2[n+](C)c2c1[nH]c1ccccc12.[Cl-]
[1]
  IC50: 146 nM
[2]
  IC50: 144 nM
[3]
  IC50: 250 nM
[4]
  selectivity ratio: 18
[5]
  Ratio IC50: 1.3
[6]
  Ka: 0.069 ×10⁶ /M
[7]
  Ka: 2.6 ×10⁶ /M
[8]
  IC50: 33500 nM
[9]
  IC50: 26000 nM

## C[n+]1c2cc(Cl)ccc2c(NC2CCNCC2)c2[nH]c3cc(Cl)ccc3c21.[Cl-]
[10]
  IC50: 48 nM
[1]
  IC50: 31 nM
[2]
  IC50: 35 nM
[3]
  IC50: 30 nM
[4]
  selectivity ratio: 16
[5]
  Ratio IC50: 1.4
[6]
  Ka: 0.12 ×10⁶ /M
[7]
  Ka: 1.6 ×10⁶ /M
[8]
  IC50: 4800 nM

## C[n+]1c2ccccc2c(NC2CCN(Cc3ccccc3O)CC2)c2[nH]c3ccccc3c21.[Cl-]
[10]
  IC50: 276 nM
[1]
  IC50: 536 nM
[2]
  IC50: 418 nM
[3]
  IC50: 185 nM
[4]
  selectivity ratio: 10
[5]
  Ratio IC50: 0.7
[6]
  Ka: 0.108 ×10⁶ /M
[7]
  Ka: 0.6 ×10⁶ /M
[8]
  IC50: 14800 nM
[9]
  IC50: 43000 nM

## C[n+]1c2ccccc2c(NC2CCN(Cc3ccccc3)CC2)c2[nH]c3ccccc3c21.[Cl-]
[10]
  IC50: 108 nM
[1]
  IC50: 56 nM
[2]
  IC50: 59 nM
[3]
  IC50: 86 nM
[4]
  selectivity ratio: 21
[5]
  Ratio IC50: 1.8
[6]
  Ka: 0.125 ×10⁶ /M
[7]
  Ka: 0.68 ×10⁶ /M
[8]
  IC50: 12800 nM

## C[n+]1c2ccccc2c(Nc2ccccc2)c2[nH]c3ccccc3c21.[Cl-]
[10]
  IC50: 265 nM
[1]
  IC50: 291 nM
[2]
  IC50: 128 nM
[3]
  IC50: 154 nM
[4]
  selectivity ratio: 2
[5]
  Ratio IC50: 0.2
[6]
  Ka: 0.155 ×10⁶ /M
[7]
  Ka: 0.51 ×10⁶ /M
[8]
  IC50: 14000 nM

## C[n+]1c2ccccc2c(Nc2ccc(N3CCCCC3)cc2)c2[nH]c3ccccc3c21.[Cl-]
[10]
  IC50: 455 nM
[1]
  IC50: 375 nM
[2]
  IC50: 176 nM
[3]
  IC50: 287 nM
[4]
  selectivity ratio: 11
[5]
  Ratio IC50: 2.6
[6]
  Ka: 0.21 ×10⁶ /M
[7]
  Ka: 3.4 ×10⁶ /M
[8]
  IC50: 8200 nM

## CC(CN(C)C)Nc1c2ccccc2[n+](C)c2c1[nH]c1ccccc12.[Cl-] (stereo not given)
[10]
  IC50: 142 nM
[1]
  IC50: 202 nM
[2]
  IC50: 165 nM
[3]
  IC50: 78 nM
[4]
  selectivity ratio: 23
[5]
  Ratio IC50: 0.9
[6]
  Ka: 0.148 ×10⁶ /M
[7]
  Ka: 1.9 ×10⁶ /M
[8]
  IC50: 8300 nM
[9]
  IC50: 14000 nM

## CCN(CC)CCCC(C)Nc1c2ccccc2[n+](C)c2c1[nH]c1ccccc12.[Cl-] (stereo not given)
[10]
  IC50: 122 nM
[1]
  IC50: 145 nM
[2]
  IC50: 274 nM
[3]
  IC50: 161 nM
[4]
  selectivity ratio: 103
[5]
  Ratio IC50: 0.4
[6]
  Ka: 0.062 ×10⁶ /M
[7]
  Ka: 4.3 ×10⁶ /M
[8]
  IC50: 11600 nM
[9]
  IC50: 7000 nM

## CCN(CC)CCCNc1c2ccc(Cl)cc2[n+](C)c2c1[nH]c1ccccc12.[Cl-]
[10]
  IC50: 21 nM
[1]
  IC50: 34 nM
[2]
  IC50: 40 nM
[3]
  IC50: 70 nM
[11]
  IC50: 13000 nM
[4]
  selectivity ratio: 60
[5]
  Ratio IC50: 0.5
[6]
  Ka: 0.11 ×10⁶ /M
[7]
  Ka: 17 ×10⁶ /M
[8]
  IC50: 11000 nM

## CC(C)CN1CCC(Nc2c3ccccc3[n+](C)c3c2[nH]c2ccccc23)CC1.[Cl-]
[10]
  IC50: 70 nM
[1]
  IC50: 70 nM
[2]
  IC50: 76 nM
[3]
  IC50: 86 nM
[4]
  selectivity ratio: 70
[5]
  Ratio IC50: 0.9
[6]
  Ka: 0.227 ×10⁶ /M
[7]
  Ka: 0.74 ×10⁶ /M
[8]
  IC50: 10500 nM
[9]
  IC50: 16000 nM

## C[n+]1c2ccccc2c(NCCCN)c2[nH]c3ccccc3c21.[Cl-]
[10]
  IC50: 26 nM
[1]
  IC50: 54 nM
[2]
  IC50: 133 nM
[3]
  IC50: 71 nM
[11]
  IC50: 10000 nM
[4]
  selectivity ratio: 371
[5]
  Ratio IC50: 0.2
[6]
  Ka: 0.18 ×10⁶ /M
[7]
  Ka: 0.25 ×10⁶ /M
[8]
  IC50: 11000 nM
[9]
  IC50: 14000 nM

## CCN(CC)CCCCNc1c2ccccc2[n+](C)c2c1[nH]c1ccccc12.[Cl-]
[10]
  IC50: 29 nM
[1]
  IC50: 22.3 nM
[2]
  IC50: 66 nM
[3]
  IC50: 71 nM
[11]
  IC50: 10000 nM
[4]
  selectivity ratio: 358
[5]
  Ratio IC50: 0.4
[6]
  Ka: 0.15 ×10⁶ /M
[7]
  Ka: 9 ×10⁶ /M
